Hits are enriched below; roughly 2.3% of the tested compounds scored in any of these assays.
TRPC4 act: activators of mouse TRPC4 channel | 0.49% of 310,000 active | HEK293 TRPC4beta/mu-opioid, Fluo4 calcium fluorescence; stronger effect = higher value | B-score at 10 µM;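 active = B-score above 5 SD of library B-scores, and initial fluorescence ratio not above library mean plus 5 SD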;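 also: positive B-score marks a calcium rise read as TRPC4 activation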
Target sequence (Q9QUQ5 whole entry, looked up): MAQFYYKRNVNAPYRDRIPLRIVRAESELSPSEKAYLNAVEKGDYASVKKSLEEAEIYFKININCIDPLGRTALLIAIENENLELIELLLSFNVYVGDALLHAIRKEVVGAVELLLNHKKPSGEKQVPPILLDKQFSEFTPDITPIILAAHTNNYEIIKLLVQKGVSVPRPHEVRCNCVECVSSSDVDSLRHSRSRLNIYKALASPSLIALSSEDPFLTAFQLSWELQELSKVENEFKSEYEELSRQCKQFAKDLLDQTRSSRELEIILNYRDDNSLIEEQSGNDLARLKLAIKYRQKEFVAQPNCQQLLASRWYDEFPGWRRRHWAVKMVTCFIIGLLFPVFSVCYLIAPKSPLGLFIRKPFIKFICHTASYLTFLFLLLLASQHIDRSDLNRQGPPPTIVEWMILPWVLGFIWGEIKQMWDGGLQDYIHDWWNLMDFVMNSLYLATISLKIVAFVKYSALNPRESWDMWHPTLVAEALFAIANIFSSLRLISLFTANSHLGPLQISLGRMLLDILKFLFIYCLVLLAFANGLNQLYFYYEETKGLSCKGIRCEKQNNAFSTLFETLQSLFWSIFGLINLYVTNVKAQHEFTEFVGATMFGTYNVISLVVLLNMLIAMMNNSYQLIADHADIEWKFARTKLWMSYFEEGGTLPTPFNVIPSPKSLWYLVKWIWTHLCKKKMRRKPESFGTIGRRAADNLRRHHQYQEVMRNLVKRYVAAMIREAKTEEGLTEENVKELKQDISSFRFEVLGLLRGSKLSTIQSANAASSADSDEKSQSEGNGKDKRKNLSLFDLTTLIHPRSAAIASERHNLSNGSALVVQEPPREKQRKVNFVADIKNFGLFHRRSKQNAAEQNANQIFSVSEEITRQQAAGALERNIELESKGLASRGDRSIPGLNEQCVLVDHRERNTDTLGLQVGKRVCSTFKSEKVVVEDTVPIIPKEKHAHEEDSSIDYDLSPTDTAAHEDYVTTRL
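Assay system: HEK293 stable line with TRPC4beta plus mu-opioid receptor; schedule: 45 min room-temperature Fluo4 loading, 110 s read; technique: kinetic Fluo4 calcium fluorescence; evaluation: integrated baseline-normalised fluorescence ratio, converted to per-well B score; controls: buffer (low) and maximal DAMGO (high)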
TRPC6 inhibitor: blocks the mouse TRPC6 cation channel; Q61143; HEK293-TRPC6, membrane potential dye, ACh-evoked depolarization; stronger effect = lower value; B-score at 10 µM; 1.1% of 310,000 active; AID 2553;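 active = B-score under library mean minus 3 SD, initial fluorescence not abnormally high, positive integrated signal ratio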;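 also: B-score derived from integrated fluorescence ratio over the kinetic read; more negative B-score means stronger inhibition of depolarization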
TRPC4 block: TRPC4 (mouse) channel inhibition. AID 2247. B-score at 10 µM. HEK293 TRPC4beta/mu-opioid, DAMGO-evoked Fluo4 calcium flux; stronger effect = lower value. Q9QUQ5. 0.39% of 300,000 active;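 active = B-score over 3 SD under the library average, no early fluorescence shift, positive overall ratio signal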
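Test system – stable TRPC4beta/mu-opioid receptor HEK293 cells · Probe or stimulus – DAMGO, a submaximal dose followed by a maximal one · Dosing – one concentration per compound · Signal – Fluo4 calcium fluorescence by kinetic imaging, 5 s 1 Hz baseline · Evaluation – per-well B score of integrated baseline-normalized Fluo4 ratio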
TRPC6 act: mouse TRPC6 channel activation; HEK293-TRPC6 membrane potential dye fluorescence; stronger effect = higher value; B-score at 10 µM; 0.13% of 310,000 active;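 active = B-score of the integrated fluorescence ratio above library mean plus 3 SD, and starting fluorescence ratio within library mean plus 5 SD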;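 also: higher score means more depolarization so channel activation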
TRPC4 potent: allosteric potentiators of mouse TRPC4 channel; Q9QUQ5; B-score at 10 µM; HEK293 TRPC4beta/mu-opioid, DAMGO EC20, Fluo-4 Ca2+ flux; stronger effect = higher value; AID 2227; 0.42% of 310,000 active;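 active = B-score of calcium response area above 5 SD of library B-scores, with initial fluorescence ratio within 5 SD of library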;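 also: B-score of integrated fluorescence ratio over time as area under calcium response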
TRPC4 sel inh 2: second check of whether TRPC6 inhibitors also affect mouse TRPC4; shares compounds with TRPC6 inhibitor; HEK293 TRPC4/MOR, membrane potential dye fluorescence; channel activated by saturating DAMGO dose; inhibition, % at 10 µM; 42% of 920 active; AID 2776;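 active = compounds whose fluorescence signal differed from control wells by over 3 SD, either direction, in both duplicate plates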
TRPC4 spec: selectivity of TRPC6 inhibitors: effect on mouse TRPC4; shares compounds with TRPC6 inhibitor; HEK293 TRPC4/mu-opioid, membrane potential fluorescence; activity change, negative = inhibition, % at 10 µM; 61% of 920 active;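 active = rise or fall in signal beyond 3 SD of buffer-only wells in both replicate plates, either sign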;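 also: integrated kinetic ratio of fluorescence range over baseline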
HEK293 MPD ctr 2-1: parental HEK293 nonspecific activity of TRPC6 inhibitors, second screen; signal change vs control, % at 10 µM; parental HEK293 membrane potential dye fluorescence; maximal acetylcholine challenge after compound addition; shares compounds with TRPC6 inhibitor; AID 2779; 31% of 920 active;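 active = membrane potential signal moving either way by over 3 SD of the maximum-effect control, in both duplicate plates, meaning non-specific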
HEK293 MPD ctr-1: checks TRPC6 inhibitor effects in parental HEK293 cells; shares compounds with TRPC6 inhibitor; parental HEK293 membrane potential dye fluorescence; membrane potential signal change, % at 10 µM; 60% of 920 active; AID 2780;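 active = membrane potential signal shifting up or down by more than 3 SD of buffer-only wells, on both duplicate plates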
HEK293 MPD ctr-2: parental HEK293 nonspecific activity of TRPC6 modulators. shares compounds with TRPC6 inhibitor. membrane potential dye fluorescence. membrane potential signal change, % at 10 µM. 51% of 2,400 active. AID 488924;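 active = membrane potential signal moves up or down beyond 5 SD from buffer-only wells, on both duplicate plates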
HEK293 MPD ctr 2-2: second counter-screen for TRPC6 modulators: effect in parental HEK293 cells | membrane potential dye fluorescence; after compound, maximal acetylcholine stimulation | shares compounds with TRPC6 inhibitor | 14% of 2,400 active | inhibition, % at 10 µM;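 active = membrane potential signal drops by more than 5 SD from the mean control signal, in both duplicate plates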;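 also: plate controls were acetylcholine ECmax control wells for no effect and buffer only wells for full effect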
TRPC4/MOR mod: selectivity of TRPC6 modulators against mouse TRPC4. 69% of 2,400 active. shares compounds with TRPC6 inhibitor. percent change from control (negative = decrease, positive = increase), % at 10 µM. HEK293 TRPC4/mu-opioid, membrane potential fluorescence;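 active = membrane potential signal moved up or down beyond 5 SD of buffer control wells, in both duplicate plates, actives on both sides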;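 also: plate controls were assay buffer wells for no effect and DAMGO maximal-effect wells for full effect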
TRPC4/MOR inh 2: mouse TRPC4 off-target activity of TRPC6 modulators, second screen. shares compounds with TRPC6 inhibitor. HEK293 TRPC4/mu-opioid, membrane potential dye fluorescence; stimulated with maximal-effect DAMGO. inhibition, % at 10 µM. 55% of 2,400 active;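 active = drop in membrane potential signal beyond 5 SD of the control wells in both duplicate plates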;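 also: TRPC4 counter screen for TRPC6 hits run under conditions tuned for TRPC6 not TRPC4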
TRPC6 inh conf: confirmation of mouse TRPC6 inhibitors; shares compounds with TRPC6 inhibitor; HEK293-TRPC6, membrane potential dye, ACh-evoked depolarization; inhibition, % at 10 µM; 43% of 3,300 active; AID 488960;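 active = fluorescence ratio falls more than 5 SD below the full-stimulation control mean, in both duplicate runs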;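 also: integrated fluorescence ratio of peak minus minimum over baseline after agonist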
TRPC6 act confirm: confirmation of mouse TRPC6 activators; AID 488961; shares compounds with TRPC6 inhibitor; 11% of 2,800 active; activation, % at 10 µM; HEK293-TRPC6 membrane potential dye fluorescence, FDSS;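 active = ratio signal rise beyond 5 SD above unstimulated control wells' mean, seen in both duplicate runs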;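 also: plate controls were buffer EC0 wells for no effect and acetylcholine ECmax response for full effect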
Active calls of the source: *; i = inactive; . = not tested or not shown; ! = repeats disagree.

SMILES	TRPC4 act	TRPC6 inhibitor	TRPC4 block	TRPC6 act	TRPC4 potent	HEK293 MPD ctr-2	HEK293 MPD ctr 2-2	TRPC4/MOR mod	TRPC4/MOR inh 2	TRPC6 inh conf	TRPC6 act confirm	others
CCOC(=O)c1cn(CC#N)c2cc(F)c(F)cc2c1=O	i	i	i	i	i	.	.	.	.	.	.
Cc1[nH]c2c(Cl)cccc2c(=O)c1CN1CCCCCC1	i	-5.9*	i	i	i	-73%*	i	-18%*	i	i	i
Cc1ccc(S(=O)(=O)N2CCN(C(=O)Cc3ccc4c(c3)OCCO4)CC2)cc1C	i	-6.1*	i	i	i	i	i	i	i	i	i
CC(=O)c1cccc(S(=O)(=O)NC2CCSc3ccccc32)c1 (centres undefined)	i	i	i	i	i	.	.	.	.	.	.
CCCCN(CCCC)CC(O)CN(c1cc([N+](=O)[O-])ccc1OC)S(=O)(=O)c1ccccc1 (centres undefined)	i	-10*	i	i	i	.	.	.	.	67%*	i	TRPC4 sel inh 2=28%*;TRPC4 spec=i;HEK293 MPD ctr 2-1=i;HEK293 MPD ctr-1=0.2%*
O=C(Nc1cccc([N+](=O)[O-])c1)C1COc2ccccc2O1 (centres undefined)	i	i	i	i	i	.	.	.	.	.	.
COc1ccc(C2Nc3ccc(Br)cc3C(c3ccccc3)N2CC(=O)O)cc1 (centres undefined)	i	i	i	i	i	.	.	.	.	.	.
Cc1cc(C)c2nc(N(CCCN(C)C)C(=O)C3=COCCO3)sc2c1	i	i	i	i	i	.	.	.	.	.	.
Cc1ccc(Cl)cc1N1CCN(C(=O)c2ccc(NS(=O)(=O)c3c(C)noc3C)cc2)CC1	i	-6.2*	i	i	i	i	i	i	i	70%*	.
C/C(=N\Nc1nc2ccccc2[nH]1)c1ccc(C)o1	i	-6*	i	i	i	-140%*	60%*	-26%*	80%*	76%*	i
Cc1cc(N2CCC(N(C)C3CCCC3)CC2)nc2cc(O)ccc12	i	-6.7*	i	i	i	-282%*	i	-54%*	47%*	43%*	i
COc1cc(CCC(=O)OCC(=O)N(CCC#N)c2ccccc2)cc(OC)c1OC	i	-5.4*	i	i	i	i	i	i	i	i	i
COC(=O)c1cc2c(=O)n3ccccc3nc2n(Cc2cccnc2)c1=N	i	-7.8*	i	i	i	.	.	.	.	i	i	TRPC4 sel inh 2=75%*;TRPC4 spec=-33%*;HEK293 MPD ctr 2-1=i;HEK293 MPD ctr-1=-520%*
CN1CCN(c2ncnc3scc(-c4ccccc4Cl)c23)CC1	i	i	i	i	i	.	.	.	.	.	.
Cc1ccccc1-n1ncc2c1CC(C)(C)CC2NC(=O)CCCN1CCCC1=O (centres undefined)	i	i	i	i	i	.	.	.	.	.	.

Bioassay records deposited in PubChem BioAssay by Johns Hopkins Ion Channel Center.
